ChEMBL document CHEMBL1143400, “A diarylquinoline drug active on the ATP synthase of Mycobacterium tuberculosis” (Science, 2005)

Tests used:
[1] = tested on: Mycobacterium tuberculosis; test: Antimycobacterial activity against Mycobacterium tuberculosis H37Rv infected Swiss mouse assessed as spleen weight at 50 mg/kg 5 times weekly for 4 weeks; assay type: functional
[2] = tested on: Mycobacterium tuberculosis; test: Antimycobacterial activity against Mycobacterium tuberculosis H37Rv infected Swiss mouse assessed as reduction of bacterial count in spleen at 50 mg/kg 5 times weekly for 4 weeks; assay type: functional
Procedure, shortened: (§1)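 Nonestablished infection model in mice. Oral dosing began the day after inoculation, given 5 times per week for 4 weeks; one 12.5 mg/kg group was dosed once weekly. Mice were killed on day 28 and lung and spleen CFU counted, with untreated controls taken at day 1. Means ± SD; pairwise comparisons by Bonferroni's method.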

[3] = tested on: Mycobacterium tuberculosis; test: Antimycobacterial activity against Mycobacterium tuberculosis H37Rv infected Swiss mouse assessed as reduction of bacterial count in lungs at 50 mg/kg 5 times weekly for 4 weeks; assay type: functional; procedure, shortened: as §1
[4] = tested on: Mycobacterium tuberculosis; test: Antimycobacterial activity against Mycobacterium tuberculosis H37Rv infected Swiss mouse assessed as spleen weight at 75 mg/kg 5 times weekly for 4 weeks; assay type: functional
[5] = tested on: Mycobacterium tuberculosis; test: Antimycobacterial activity against Mycobacterium tuberculosis H37Rv infected Swiss mouse assessed as reduction of bacterial count in spleen at 75 mg/kg 5 times weekly for 4 weeks; assay type: functional; procedure, shortened: as §1
[6] = tested on: Mycobacterium tuberculosis; test: Antimycobacterial activity against Mycobacterium tuberculosis H37Rv infected Swiss mouse assessed as reduction of bacterial count in lungs at 75 mg/kg 5 times weekly for 4 weeks; assay type: functional; procedure, shortened: as §1
[7] = tested on: Mycobacterium tuberculosis; test: Antimycobacterial activity against Mycobacterium tuberculosis H37Rv infected Swiss mouse assessed as spleen weight at 100 mg/kg 5 times weekly for 4 weeks; assay type: functional
[8] = tested on: Mycobacterium tuberculosis; test: Antimycobacterial activity against Mycobacterium tuberculosis H37Rv infected Swiss mouse assessed as reduction of bacterial count in spleen at 100 mg/kg 5 times weekly for 4 weeks; assay type: functional; procedure, shortened: as §1
[9] = tested on: Mycobacterium tuberculosis; test: Antimycobacterial activity against Mycobacterium tuberculosis H37Rv infected Swiss mouse assessed as reduction of bacterial count in lungs at 100 mg/kg 5 times weekly for 4 weeks; assay type: functional; procedure, shortened: as §1
[10] = tested on: Mus musculus; test: Toxicity in Mycobacterium tuberculosis H37Rv infected Swiss mouse at 25 mg/kg 5 times weekly for 4 weeks; assay type: organism-based; parameters: dose 25 mg/kg; conditions: in vivo, 672 h
[11] = tested on: Mus musculus; test: Toxicity in Mycobacterium tuberculosis H37Rv infected Swiss mouse at 12.5 mg/kg 5 times weekly for 4 weeks; assay type: organism-based; parameters: dose 12.5 mg/kg; conditions: in vivo, 672 h
[12] = tested on: Mus musculus; test: Toxicity in Mycobacterium tuberculosis H37Rv infected Swiss mouse at 50 mg/kg 5 times weekly for 4 weeks; assay type: organism-based; parameters: dose 50 mg/kg; conditions: in vivo, 672 h
[13] = tested on: Mus musculus; test: Toxicity in Mycobacterium tuberculosis H37Rv infected Swiss mouse at 75 mg/kg 5 times weekly for 4 weeks; assay type: organism-based; parameters: dose 75 mg/kg; conditions: in vivo, 672 h
[14] = tested on: Mus musculus; test: Toxicity in Mycobacterium tuberculosis H37Rv infected Swiss mouse at 100 mg/kg 5 times weekly for 4 weeks; assay type: organism-based; parameters: dose 100 mg/kg; conditions: in vivo, 672 h
[15] = tested on: Mycobacterium tuberculosis; test: Antimycobacterial activity against Mycobacterium tuberculosis H37Rv infected Swiss mouse assessed as spleen weight at 25 mg/kg 5 times weekly for 4 weeks; assay type: functional
[16] = tested on: Mycobacterium tuberculosis; test: Antimycobacterial activity against Mycobacterium tuberculosis H37Rv infected Swiss mouse assessed as reduction of bacterial count in spleen at 25 mg/kg 5 times weekly for 4 weeks; assay type: functional; procedure, shortened: as §1
[17] = tested on: Mycobacterium tuberculosis; test: Antimycobacterial activity against Mycobacterium tuberculosis H37Rv infected Swiss mouse assessed as reduction of bacterial count in lungs at 25 mg/kg 5 times weekly for 4 weeks; assay type: functional; procedure, shortened: as §1
[18] = tested on: Mycobacterium tuberculosis; test: Antimycobacterial activity against Mycobacterium tuberculosis H37Rv infected Swiss mouse assessed as reduction of bacterial count in lungs at 10 mg/kg after 12 days infection weekly 5 times for 1 month; assay type: functional
Procedure, shortened: (§2)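 Established infection model in mice. Treatment started 12 to 14 days after inoculation, given 5 times per week. Mice were killed on day 12 just before treatment, on day 42 (1 month of therapy) and on day 70 (2 months), and lung CFU counted. Means ± SD; pairwise comparisons by Bonferroni's method.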

[19] = tested on: Mycobacterium tuberculosis; test: Antimycobacterial activity against Mycobacterium tuberculosis H37Rv infected Swiss mouse assessed as spleen weight at 10 mg/kg after 12 days of infection weekly 5 times for 8 weeks; assay type: functional
[20] = tested on: Mycobacterium tuberculosis; test: Antimycobacterial activity against Mycobacterium tuberculosis H37Rv infected Swiss mouse assessed as reduction of bacterial count in lungs at 10 mg/kg after 12 days of infection weekly 5 times for 8 weeks; assay type: functional; procedure, shortened: as §2
[21] = tested on: Plasma; test: Drug level in human plasma; assay type: ADME, cell-free
[22] = tested on: Mycobacterium tuberculosis; test: Antimycobacterial activity against Mycobacterium tuberculosis H37Rv infected Swiss mouse assessed as spleen weight at 10 mg/kg after 12 days infection weekly 5 times for 1 month; assay type: functional
[23] = tested on: Mycobacterium tuberculosis; test: Antimycobacterial activity against Mycobacterium tuberculosis H37Rv infected Swiss mouse assessed as reduction of bacterial count in spleen at 10 mg/kg after 12 days infection weekly 5 times for 1 month; assay type: functional

| SMILES | Activity [1] [mg] | log10cfu [2] | log10cfu [3] | Activity [4] [mg] | log10cfu [5] | log10cfu [6] | Activity [7] [mg] | log10cfu [8] | log10cfu [9] | other results |
| --- | --- | --- | --- | --- | --- | --- | --- | --- | --- | --- |
| COc1nc2ccc(Br)cc2cc1[C@@H](c1ccccc1)[C@@](O)(CCN(C)C)c1cccc(F)c1 | 278 | 4.68 | 5.2 | 197 | 4.04 | 4.32 | 206 | 3.63 | 3.63 | – |
| COc1nc2ccc(Br)cc2cc1[C@@H](c1ccccc1)[C@@](O)(CCN(C)C)c1ccccc1 | 410 | 5.78 | 6.4 | 390 | 5.72 | 6.03 | 424 | 5.68 | 6.1 | Activity [10]: Non-toxic; Activity [11]: Non-toxic; Activity [12]: Non-toxic; Activity [13]: Non-toxic; Activity [14]: Non-toxic |
| NNC(=O)c1ccncc1 [ISONIAZID] | – | – | – | – | – | – | – | – | – | Activity [15]: 185 mg; log10cfu [16]: 3.05 mg; log10cfu [17]: 1.75 mg |
| CO[C@H]1/C=C/O[C@@]2(C)Oc3c(C)c(O)c4c(O)c(c(/C=N/N5CCN(C)CC5)c(O)c4c3C2=O)NC(=O)/C(C)=C\C=C\[C@H](C)[C@H](O)[C@@H](C)[C@@H](O)[C@@H](C)[C@H](OC(C)=O)[C@@H]1C [RIFAMPIN] | – | – | – | – | – | – | – | – | – | log10cfu [18]: 4.05; Activity [19]: 391 mg; log10cfu [20]: 1.89; Drug uptake [21]: < 0.001 µg/mL; Activity [22]: 466 mg; log10cfu [23]: 4.72 |
